Test results from ChEMBL document CHEMBL4602720, “Degradation versus Inhibition: Development of Proteolysis-Targeting Chimeras for Overcoming Statin-Induced Compensatory Upregulation of 3-Hydroxy-3-methylglutaryl Coenzyme A Reductase” (J Med Chem, 2020).
Activity calls are given as the source filed them. The calls are words filed in the database; no cut-off is given here.

Assays:
[1] = biological target: T1, Protein cereblon/3-hydroxy-3-methylglutaryl-coenzyme A reductase (Cricetulus griseus) (UniProt P00347+G3H338); experiment: Protac activity at CRBN/HMGCR in Insig-1/Insig-2 deficient Chinese hamster SRD15 cells assessed as induction of HMGCR degradation at 3 uM after 16 hrs by immunoblotting analysis
In short: (§1)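 SRD15 cells treated with compound at varying concentrations for 16 h, final DMSO ≤0.1%; RIPA lysates (Lowry protein) immunoblotted for HMGCR, densitometry normalized to actin, DMSO set to 1; DC50 = concentration giving 50% loss versus DMSO, fitted to dose-response curve, mean of 3 independent experiments.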

[2] = biological target: T2, Protein cereblon/3-hydroxy-3-methylglutaryl-coenzyme A reductase (Cricetulus griseus, UniProt P00347+G3H338); experiment: Protac activity at CRBN/HMGCR in Insig-1/Insig-2 deficient Chinese hamster SRD15 cells assessed as induction of HMGCR degradation after 16 hrs by immunoblotting analysis; in short: as §1
T2 sequence (P00347 whole entry): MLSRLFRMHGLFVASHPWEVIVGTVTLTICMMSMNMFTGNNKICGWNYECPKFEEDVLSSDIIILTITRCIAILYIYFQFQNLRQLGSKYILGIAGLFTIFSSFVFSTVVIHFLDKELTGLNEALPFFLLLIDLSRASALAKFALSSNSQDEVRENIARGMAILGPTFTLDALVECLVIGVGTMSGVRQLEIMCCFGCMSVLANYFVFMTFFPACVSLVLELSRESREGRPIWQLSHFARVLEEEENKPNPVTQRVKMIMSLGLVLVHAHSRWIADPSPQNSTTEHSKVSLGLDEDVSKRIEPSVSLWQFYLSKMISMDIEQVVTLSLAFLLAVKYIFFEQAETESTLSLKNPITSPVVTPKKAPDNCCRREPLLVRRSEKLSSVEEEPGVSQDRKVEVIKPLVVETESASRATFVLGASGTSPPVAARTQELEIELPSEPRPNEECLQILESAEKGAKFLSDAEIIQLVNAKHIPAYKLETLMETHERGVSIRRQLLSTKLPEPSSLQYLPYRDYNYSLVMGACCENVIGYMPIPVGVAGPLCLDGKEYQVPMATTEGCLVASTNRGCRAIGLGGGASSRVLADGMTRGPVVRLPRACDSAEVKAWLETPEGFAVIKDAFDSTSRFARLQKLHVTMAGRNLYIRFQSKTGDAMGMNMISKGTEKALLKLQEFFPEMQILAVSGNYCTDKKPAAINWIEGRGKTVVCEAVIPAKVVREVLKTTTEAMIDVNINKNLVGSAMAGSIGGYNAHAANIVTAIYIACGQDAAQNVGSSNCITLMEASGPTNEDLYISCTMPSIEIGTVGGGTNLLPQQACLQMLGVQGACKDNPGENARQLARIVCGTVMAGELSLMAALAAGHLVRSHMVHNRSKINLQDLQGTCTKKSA
T2 sequence (G3H338 whole entry): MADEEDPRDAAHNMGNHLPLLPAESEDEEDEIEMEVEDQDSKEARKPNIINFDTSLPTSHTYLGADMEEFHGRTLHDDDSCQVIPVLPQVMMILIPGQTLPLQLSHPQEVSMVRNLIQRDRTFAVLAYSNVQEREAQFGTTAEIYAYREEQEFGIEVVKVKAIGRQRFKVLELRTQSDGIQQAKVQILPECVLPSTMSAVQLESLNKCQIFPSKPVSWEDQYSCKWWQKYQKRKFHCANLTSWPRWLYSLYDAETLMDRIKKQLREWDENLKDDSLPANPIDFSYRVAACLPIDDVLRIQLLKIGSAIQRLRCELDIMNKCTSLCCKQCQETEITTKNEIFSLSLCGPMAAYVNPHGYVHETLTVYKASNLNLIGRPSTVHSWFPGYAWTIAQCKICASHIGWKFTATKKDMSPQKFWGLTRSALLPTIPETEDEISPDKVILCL

[3] = biological target: T1, Protein cereblon/3-hydroxy-3-methylglutaryl-coenzyme A reductase (Cricetulus griseus); experiment: Protac activity at CRBN/HMGCR in Insig-1/Insig-2 deficient Chinese hamster SRD15 cells assessed as induction of HMGCR degradation at 0.01 to 1 uM after 16 hrs by immunoblotting analysis; in short: as §1
[4] = biological target: T3, Sterol regulatory element-binding protein 2 (Mus musculus) (UniProt Q3U1N2); experiment: Activation of SREBP2 pathway in mouse primary hepatocytes assessed as increase in HMGCR mRNA expression at 0.01 to 1 uM afer 16 hrs by quantitative real-time PCR analysis; type: cell-based
T3 sequence (whole entry): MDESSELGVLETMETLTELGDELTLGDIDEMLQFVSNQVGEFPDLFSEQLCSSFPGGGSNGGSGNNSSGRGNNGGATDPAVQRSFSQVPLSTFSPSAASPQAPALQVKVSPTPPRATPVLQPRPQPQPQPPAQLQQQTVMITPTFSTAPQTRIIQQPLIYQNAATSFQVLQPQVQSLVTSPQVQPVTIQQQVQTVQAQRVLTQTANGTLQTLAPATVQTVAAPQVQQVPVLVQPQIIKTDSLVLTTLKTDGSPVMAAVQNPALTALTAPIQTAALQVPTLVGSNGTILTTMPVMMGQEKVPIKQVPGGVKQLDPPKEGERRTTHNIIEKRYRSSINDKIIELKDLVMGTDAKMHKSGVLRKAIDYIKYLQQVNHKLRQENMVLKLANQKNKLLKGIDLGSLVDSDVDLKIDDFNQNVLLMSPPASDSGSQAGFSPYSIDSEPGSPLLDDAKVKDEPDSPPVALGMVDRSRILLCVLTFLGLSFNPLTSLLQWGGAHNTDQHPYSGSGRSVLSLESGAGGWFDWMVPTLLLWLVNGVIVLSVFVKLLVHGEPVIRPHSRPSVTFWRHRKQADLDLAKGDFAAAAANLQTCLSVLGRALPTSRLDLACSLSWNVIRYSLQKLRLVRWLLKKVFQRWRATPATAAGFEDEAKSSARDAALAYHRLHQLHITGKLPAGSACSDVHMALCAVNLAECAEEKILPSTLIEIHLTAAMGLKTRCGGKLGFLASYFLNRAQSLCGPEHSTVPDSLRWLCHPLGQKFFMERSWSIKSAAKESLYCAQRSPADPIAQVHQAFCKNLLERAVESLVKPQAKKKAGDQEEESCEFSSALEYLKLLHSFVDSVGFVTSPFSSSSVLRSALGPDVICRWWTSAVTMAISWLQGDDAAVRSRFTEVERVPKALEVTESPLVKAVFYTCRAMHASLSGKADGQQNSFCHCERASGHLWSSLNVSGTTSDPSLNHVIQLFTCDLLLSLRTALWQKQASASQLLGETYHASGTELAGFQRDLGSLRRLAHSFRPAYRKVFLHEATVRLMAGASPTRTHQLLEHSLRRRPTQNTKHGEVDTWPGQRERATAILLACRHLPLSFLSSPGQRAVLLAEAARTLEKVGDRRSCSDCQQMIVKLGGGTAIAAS

[5] = biological target: T3, Sterol regulatory element-binding protein 2 (Mus musculus); experiment: Activation of SREBP2 pathway in mouse primary hepatocytes assessed as increase in LDLR mRNA expression at 0.01 to 1 uM afer 16 hrs by quantitative real-time PCR analysis; type: cell-based
[6] = biological target: T4, Thioredoxin domain-containing protein 11 (Homo sapiens) (UniProt Q6PKC3); experiment: Activation of TXNDC11 (unknown origin)
T4 sequence (whole entry): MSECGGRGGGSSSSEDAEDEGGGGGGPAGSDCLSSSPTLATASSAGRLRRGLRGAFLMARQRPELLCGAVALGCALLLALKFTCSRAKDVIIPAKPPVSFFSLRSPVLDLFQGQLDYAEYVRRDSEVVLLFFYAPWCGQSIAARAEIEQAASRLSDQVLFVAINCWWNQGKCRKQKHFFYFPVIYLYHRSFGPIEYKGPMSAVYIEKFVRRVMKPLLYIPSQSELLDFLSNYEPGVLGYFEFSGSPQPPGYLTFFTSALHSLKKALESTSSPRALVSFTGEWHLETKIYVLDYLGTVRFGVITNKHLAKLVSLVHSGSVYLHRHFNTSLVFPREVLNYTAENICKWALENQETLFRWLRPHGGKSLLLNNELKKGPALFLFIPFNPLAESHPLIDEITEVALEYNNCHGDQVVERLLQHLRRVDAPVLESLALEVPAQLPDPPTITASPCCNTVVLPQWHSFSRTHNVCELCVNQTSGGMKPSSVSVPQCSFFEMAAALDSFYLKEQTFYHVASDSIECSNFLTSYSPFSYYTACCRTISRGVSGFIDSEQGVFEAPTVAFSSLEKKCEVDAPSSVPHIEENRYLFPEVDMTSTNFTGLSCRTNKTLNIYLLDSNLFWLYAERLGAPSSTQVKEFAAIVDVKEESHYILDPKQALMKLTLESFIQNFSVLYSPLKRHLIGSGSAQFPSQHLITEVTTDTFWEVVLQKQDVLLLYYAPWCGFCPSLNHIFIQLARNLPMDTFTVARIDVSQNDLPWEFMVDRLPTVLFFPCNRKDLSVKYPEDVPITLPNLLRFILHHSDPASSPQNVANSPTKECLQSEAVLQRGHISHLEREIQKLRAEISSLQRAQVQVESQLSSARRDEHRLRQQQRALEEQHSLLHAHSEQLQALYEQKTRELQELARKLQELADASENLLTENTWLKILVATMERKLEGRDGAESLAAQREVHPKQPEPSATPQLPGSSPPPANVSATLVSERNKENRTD

[7] = tested on: Huh-7; experiment: Inhibition of cholesterol biosynthesis in human HuH7 cells preincubated for 14 hrs and followed by addition of 14C-acetate and measured after 2 hrs by TL method; type: functional, cell-based
In short: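 Sterol-depleted Huh7 cells (Medium B plus 5% lipoprotein-deficient serum) treated at varying concentrations for 14 h, pulse-labelled with ¹⁴C-acetate 1 μCi/μL for 2 h, washed, lysed in 0.1 M NaOH; lipids separated by TLC, ¹⁴C-cholesterol read by phosphorimager, DMSO set to 1.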

| SMILES | DC50 [2] [nM] | Activity [3] | Activity [4] | Activity [5] | also measured |
| --- | --- | --- | --- | --- | --- |
| C#CCOc1cccc(-c2c(C(=O)Nc3ccccc3)c(C(C)C)n(CC[C@@H](O)C[C@@H](O)CC(=O)O)c2-c2ccc(F)cc2)c1 | – | inactive | – | – | – |
| C#CCCCOc1cccc(-c2c(C(=O)Nc3ccccc3)c(C(C)C)n(CC[C@@H](O)C[C@@H](O)CC(=O)O)c2-c2ccc(F)cc2)c1 | – | inactive | – | – | – |
| C#CCCCCOc1cccc(-c2c(C(=O)Nc3ccccc3)c(C(C)C)n(CC[C@@H](O)C[C@@H](O)CC(=O)O)c2-c2ccc(F)cc2)c1 | – | inactive | – | – | – |
| CC(C)c1c(C(=O)Nc2ccccc2)c(-c2cccc(OCCCCc3cn(CCCCCCCNc4cccc5c4C(=O)N(C4CCC(=O)NC4=O)C5=O)nn3)c2)c(-c2ccc(F)cc2)n1CC[C@@H](O)C[C@@H](O)CC(=O)O (stereo partly drawn) | 300 | – | Active | Active | – |
| C#CCCCCCOc1cccc(-c2c(C(=O)Nc3ccccc3)c(C(C)C)n(CC[C@@H](O)C[C@@H](O)CC(=O)O)c2-c2ccc(F)cc2)c1 | – | inactive | – | – | – |
| CC(C)c1c(C(=O)Nc2ccccc2)c(-c2ccccc2)c(-c2ccc(F)cc2)n1CC[C@@H](O)C[C@@H](O)CC(=O)O | – | – | – | – | fold change (FC) [6]: 108; inhibition [7]: Active |
| CC(C)c1c(C(=O)Nc2ccccc2)c(-c2cccc(OCCCCCc3cn(CCCCCCCNc4cccc5c4C(=O)N(C4CCC(=O)NC4=O)C5=O)nn3)c2)c(-c2ccc(F)cc2)n1CC[C@@H](O)C[C@@H](O)CC(=O)O (stereo partly drawn) | 400 | – | Active | Active | – |

Further lines, with some results ahead:

| DC50 [2] [nM] | Activity [3] | Activity [4] | Activity [5] | SMILES | also measured |
| --- | --- | --- | --- | --- | --- |
| 300 | – | – | – | CC(C)c1c(C(=O)Nc2ccccc2)c(-c2cccc(OCCCc3cn(CCOCCOCCOCCOCCNc4ccc5c(c4)C(=O)N(C4CCC(=O)NC4=O)C5=O)nn3)c2)c(-c2ccc(F)cc2)n1CC[C@@H](O)C[C@@H](O)CC(=O)O (stereo partly drawn) | Activity [1]: inactive |
| > 3000 | – | – | – | CC(C)c1c(C(=O)Nc2ccccc2)c(-c2cccc(OCCCCc3cn(CCOCCOCCOCCOCCOCCNc4cccc5c4C(=O)N(C4CCC(=O)NC4=O)C5=O)nn3)c2)c(-c2ccc(F)cc2)n1CC[C@@H](O)C[C@@H](O)CC(=O)O (stereo partly drawn) | – |
| > 3000 | – | – | – | CC(C)c1c(C(=O)Nc2ccccc2)c(-c2cccc(OCCCc3cn(CCOCCOCCOCCNc4ccc5c(c4)C(=O)N(C4CCC(=O)NC4=O)C5=O)nn3)c2)c(-c2ccc(F)cc2)n1CC[C@@H](O)C[C@@H](O)CC(=O)O (stereo partly drawn) | – |
| 200 | – | Active | Active | CC(C)c1c(C(=O)Nc2ccccc2)c(-c2cccc(OCCCc3cn(CCCCCCCNc4cccc5c4C(=O)N(C4CCC(=O)NC4=O)C5=O)nn3)c2)c(-c2ccc(F)cc2)n1CC[C@@H](O)C[C@@H](O)CC(=O)O (stereo partly drawn) | – |
| 400 | – | Active | Active | CC(C)c1c(C(=O)Nc2ccccc2)c(-c2cccc(OCCCc3cn(CCCCCCNc4cccc5c4C(=O)N(C4CCC(=O)NC4=O)C5=O)nn3)c2)c(-c2ccc(F)cc2)n1CC[C@@H](O)C[C@@H](O)CC(=O)O (stereo partly drawn) | – |
| > 3000 | – | – | – | CC(C)c1c(C(=O)Nc2ccccc2)c(-c2cccc(OCCCCc3cn(CCOCCOCCOCCOCCNc4ccc5c(c4)C(=O)N(C4CCC(=O)NC4=O)C5=O)nn3)c2)c(-c2ccc(F)cc2)n1CC[C@@H](O)C[C@@H](O)CC(=O)O (stereo partly drawn) | – |
